# Screens as filed in PubChem.
# Insulin prom act: TRM-6 insulin promoter activation; TRM-6 cells (human fetal islet line), insulin promoter eGFP reporter, imaging; plate-scaled: unstimulated 0, stimulated control 100; activation, % at 2 µM; 130,000 tested, 0.81% active;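 active = activation at 2 µM above a set limit, confirmed on inspection of the cell images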;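 note: share of cells whose green reporter signal exceeds an intensity cutoff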
#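 Assay system: TRM-6 insulin promoter–eGFP reporter cells / Input: 1,000 cells per well / Medium: Low-glucose (5.5 mM) medium with tamoxifen / Also added: tamoxifen inducer, 0.75 µM, in seeding medium / Timing: overnight tamoxifen, then two-day compound incubation at 37 °C / Signal: automated fluorescence imaging of paraformaldehyde-fixed, Hoechst-counterstained cells, green channel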
# Active calls of the source: *; [ ] = another dose, or the depositor's remark. Shown is part of a subset that was picked to be rich in hits.
SMILES,Insulin prom act
CC1(C)CN(c2ccccc2)N(Cc2ccc(F)cc2)C1=O,8.3
CCNc1ccc(Br)cc(C(=O)/C=C/c2ccccc2Cl)c1=O,800.0*
Cc1cc(C(=O)C(=O)O)c(C)n1-c1ccc(Cl)cc1,-5.6
Cc1ccnc(NS(=O)(=O)c2ccc(NS(=O)(=O)c3ccccc3)cc2)n1,313.8
NC(=O)c1ccc(/C=N/O)nc1,0.0
COc1ccccc1OCc1ccc(C(=O)NC(C)(C)C)o1,50.0
O=C(c1cc(-c2ccccc2)on1)N1CCN(Cc2ccc3c(c2)OCO3)CC1,-4.5
O=C(CSc1nnc(-c2ccco2)n1Cc1ccccc1)c1ccc(F)cc1,3.8
c1ccc(Cn2ccc(-c3cnc(-c4ccccc4)s3)n2)cc1,-4.2
Cc1ncc([N+](=O)[O-])n1Cc1ccc(Br)cc1,0.0
CC(=O)Nc1ccc(-c2csc(NCc3ccco3)n2)cc1,2.7
O=C(N/N=C/c1cccc(Br)c1)c1ccc(Cn2cc(Br)cn2)o1,-7.4
Cc1ccc(-n2c(C)cc(C)c(C#N)c2=O)cc1C,0.0
Cc1ccc(C(=O)Nc2ccc(OCc3ccccc3)cc2)cc1[N+](=O)[O-],-6.5
CC(=O)C1=C(c2ccccc2)OC(N)=C(C#N)C1c1ccc(O)cc1 (centres undefined),-9.4
O=C(CCCCCN1C(=O)c2ccccc2C1=O)Nc1ccc(F)cc1,147.6
N#C/C(=C/c1ccncc1)c1nc2ccccc2s1,127.8
CCOC(=O)C1=C(CSc2nc(C)cc(C)c2C#N)OC(N)=C(C#N)C1c1ccccc1 (centres undefined),2.7
O=C(NCc1ccccn1)c1c(Cl)cccc1Cl,-7.1
COc1cccc(NC(=O)C(=O)N/N=C/c2cc(C)n(-c3ccc(Cl)c(Cl)c3)c2C)c1,-2.7
Cc1cccc2cc(CN(Cc3ccccc3)C(=O)N3CCOCC3)c3nnnn3c12,147.6
COc1ccc(NC(=S)NNC(=O)c2nnn(-c3ccccc3)c2C)cc1,3.3
CCn1cc(CNC(=O)CCSc2nc(-c3ccco3)cc(C(F)(F)F)n2)cn1,8.3
O=C(C1CCCN(c2ncccn2)C1)N1CCc2ccccc21 (centres undefined),3.3
O=S(=O)(c1ccc2c(c1)nc(COc1ccc(Cl)cc1)n2CC1CCCO1)N1CCOCC1 (centres undefined),-100.0
SMILES,Insulin prom act
Cc1ccnn1CCSCC(=O)O,0.0
Cc1ccc(C(=O)OCC(=O)N(C)C2CCS(=O)(=O)C2)cc1[N+](=O)[O-] (centres undefined),-7.1
Cc1cccc(NC(=O)C2C3CCC4C(CCC32)C4(Cl)Cl)c1 (centres undefined),-3.3
CC(C)(C)NC(=O)c1ccc(NC(=O)C2COc3ccccc3O2)cc1 (centres undefined),9.4
CC1Cc2cc(/C(O)=C3/C(=O)C(=O)N(CCN4CCOCC4)C3c3cccc(O)c3)ccc2O1 (centres undefined),466.7*
Cc1cc(C)c(OCC(=O)Nc2nnn(C)n2)c(Br)c1,76.6*
COc1ccc(CCNC(=O)CN2CCC(C)CC2)cc1OC,-5.4
O=c1c2ccccc2nc2c3ccccc3c(NCCN3CCOCC3)nn12,8.6
Cc1cc(C)nc(N/N=C/c2ccccc2)n1,-17.8
CCNC(=S)N1CCC(c2nc3ccccc3s2)CC1,-3.3
Cc1ccc(N2C(=O)c3cccc4c(Oc5ccccc5[N+](=O)[O-])ccc(c34)C2=O)c(C)c1,0.0
COc1ccc(-c2cc(C(=O)NCC(C)C)no2)cc1,-5.7
CCCn1cc(NC(=O)c2cc3n(n2)C(C(F)(F)F)CC(c2ccccc2)N3)cn1 (centres undefined),431.3*
CCC(=O)Oc1ccc(C(=O)Nc2ccc3c(c2)C(=O)N(C2CCCCC2)C3=O)cc1,6.9
CCN(CC)c1nc(OCCNC(=O)Nc2ccccc2)nc(N(CC)CC)n1,-71.4
COc1ccc(C(=O)NNC2=CC(=O)CC(C)(C)C2)cc1OC,0.0
Cc1sccc1C1C(C#N)=C(N)SC(N)=C1C#N,276.2
CC1(C)CC(=O)c2cnc(NC(=O)CSc3nc4ccccc4o3)nc2C1,523.1*
Cc1ccc(S(=O)(=O)NC2=NCN(C3CCCCC3)CN2)cc1,125.0*
C=CCn1c(SCC(=O)Nc2ccc(C(=O)OC(C)C)cc2)nnc1-c1cccs1,0.0
CCN(Cc1ccccc1)C(=O)C(C)OC(=O)c1cc(S(=O)(=O)Nc2c(C)n(C)n(-c3ccccc3)c2=O)ccc1C (centres undefined),107.1
CNC(=S)/N=C(/Nc1ccccc1)c1ccccc1,122.2
CC(=O)N(C)c1ccc(NC(=O)c2ccco2)cc1,-2.9
CCN1C/C(=C/c2cccc([N+](=O)[O-])c2)C(=O)/C(=C/c2cccc([N+](=O)[O-])c2)C1,-100.0
CC(C)CNC(=O)c1ccc(NC(=O)c2cccs2)cc1,-5.4
SMILES,Insulin prom act
CCCCn1c(N)c(N(CC)C(=O)c2cccc(OC)c2)c(=O)[nH]c1=O,-8.3
O=C(NCC1CCCO1)c1cc(-c2ccc(Cl)cc2Cl)on1 (centres undefined),85.7*
N#CC(C#N)=C1C=C2C=C(N3CCCCCC3)CCC2CC1 (centres undefined),222.6*
CC(C)OC(=O)CCNc1n[nH]c(=O)[nH]c1=O,542.9*
O=C(COc1ccc(/C=N/NS(=O)(=O)c2ccccc2)cc1)Nc1ccccc1,284.6*
O=[N+]([O-])c1ccc(Cl)c(/C=N/N2CCN(c3ccccc3)CC2)c1,6.7
Nc1c(C(=O)Nc2ccc(S(=O)(=O)N3CCCC3)cc2)sc2nc3cc4c(cc3cc12)CCC4,181.8
c1ccc(-c2nnc(-c3ccccc3)o2)cc1,4.7
O=C(NC1CCCCC1)[C@H](CSCc1ccccc1)N1Cc2ccccc2C1=O,-4.8
Nc1nncn1C(=O)CCCN1C(=O)c2ccccc2C1=O,268.8
O=C1[C@@H]2[C@H](C(=O)N1Cc1ccco1)[C@H]1C=C[C@@H]2C1,7.7
CCc1nnc(NC(=O)CN2C(=O)/C(=C/c3cc(OC)c(OC)c(OC)c3)SC2=S)s1,9.1
CCC(C)NS(=O)(=O)c1ccc(OCC(=O)Nc2ccc(F)cc2F)cc1 (centres undefined),462.5*
O=C(Nc1ccc(F)c(F)c1)c1ccco1,-7.1
CC(C)OCCCNC(=O)c1ccccc1Oc1ccccc1,346.2
COc1ccccc1NC(=O)c1ccccc1-c1nc(-c2ccccc2OC)no1,400.0*
CCC(C)(C)n1nnnc1C(c1ccc2ncccc2c1)N1CCN2CCCC2C1 (centres undefined),-5.7
CCN1CCN(C2=CC3=CC(=C(C#N)C#N)CCC3CC2)CC1 (centres undefined),614.3*[fluoresces]
CCC(NC(=O)c1ccc([N+](=O)[O-])cc1[N+](=O)[O-])c1ccccc1 (centres undefined),80.0*
Cn1cc(Cl)c(C(=O)N2CCN(c3ncccn3)CC2)n1,-8.6
N/C(COc1ccccc1)=N\NS(=O)(=O)c1ccccc1,-8.3
CSc1nnc(-c2cc(C)on2)n1-c1ccccc1,7.7
O=C(Cc1ccccc1F)OCC(=O)N1CCN(C(=O)c2ccco2)CC1,0.0
O=C(NC1CCN(C(=O)Nc2ccccc2Cl)CC1)c1ccccc1,-7.1
CCC(=O)N(Cc1ccco1)c1nc(-c2ccccc2)cs1,136.4*
Clc1ccccc1Cn1nnc(-c2cccs2)n1,569.2*
CC(C)Cc1nc(N2CCN(C(=O)c3ccco3)CC2)c(C#N)c2c1CCC2,-8.3
COc1ccc(NC(=O)CSc2nc(C)cc(C(F)(F)F)n2)cc1,69.4
